Results from ChEMBL document CHEMBL1155242, “Radiolabeled 5-iodo-3'-O-(17beta-succinyl-5alpha-androstan-3-one)-2'-deoxyuridine and its 5'-monophosphate for imaging and therapy of androgen receptor-positive cancers: synthesis and biological evaluation” (J Med Chem, 2009).

Columns and labels:
[1] = Biodistribution in large intestine of athymic NCr mouse xenografted with human OVCAR-3 cells assessed per gram of tissue at an average 39.5 uCi/dose, ip administered 9 days after tumor implantation as six fractionated doses every 4 days measured after 2 weeks of last dose by gamma counting; format: ADME, organism-based; settings: in vivo, 336 h
How it was run: (§1)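 OVCAR-3-bearing and healthy athymic mice given fractionated ip doses on the six-dose every-4-days schedule; tissues, tumor and lavaged cells γ-counted at necropsy, %ID/g; DNA-bound 125I in cells measured as cpm/cell.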

OVCAR-3 [2] = assay: Antitumor activity against human OVCAR-3 cells xenografted in athymic NCr mouse assessed as tumor burden in peritoneum at 0.25 mCi, ip administered 31 days after tumor implantation as single bolus dose measured 55 days after implantation by gamma counting in presence of SHBG (Rvb= 4.1 +/- 0.6 g); format: functional
Stomach = assay: Biodistribution in stomach of athymic NCr mouse xenografted with human OVCAR-3 cells assessed per gram of tissue at an average 39.5 uCi/dose, ip administered 9 days after tumor implantation as six fractionated doses every 4 days measured after 2 weeks of last dose by gamma counting; format: ADME, organism-based; settings: in vivo, 336 h; how it was run: as §1
[3] = biological target: T1, Sex hormone-binding globulin (Oryctolagus cuniculus, UniProt P15196); assay: Binding affinity to rabbit sex hormone binding globulin assessed as intact compound remaining at 10 to 20 uCi/mL after 60 mins by size-exclusion HPLC analysis; format: ADME; settings: read-out: Stability
T1 sequence (P15196 whole entry): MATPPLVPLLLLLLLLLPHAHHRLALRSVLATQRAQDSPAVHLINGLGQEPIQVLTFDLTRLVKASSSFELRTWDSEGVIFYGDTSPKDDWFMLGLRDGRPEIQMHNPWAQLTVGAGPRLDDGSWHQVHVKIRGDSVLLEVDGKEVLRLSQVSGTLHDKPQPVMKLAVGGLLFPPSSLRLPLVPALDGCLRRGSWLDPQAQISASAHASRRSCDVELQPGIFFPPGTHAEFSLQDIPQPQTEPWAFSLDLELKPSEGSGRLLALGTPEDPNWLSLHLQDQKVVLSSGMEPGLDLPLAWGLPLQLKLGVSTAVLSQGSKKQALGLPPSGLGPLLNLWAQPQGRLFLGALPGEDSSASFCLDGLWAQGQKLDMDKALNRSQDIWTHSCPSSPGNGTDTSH
How it was run: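 Radioligand incubated 60 min in rabbit serum; size-exclusion HPLC as for SHBG binding (phosphate/Na2SO4 pH 6.8, then CH3CN gradient) for SHBG-bound peak, with extracts run on C18 for intact compound.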

[4] = Chemical stability in RPMI-1640 serum-free medium assessed as intact compound remaining at 12.2 uCi up to 6 hrs by HPLC analysis; format: physicochemical; settings: read-out: Stability
[5] = Stability in mouse serum assessed as intact compound remaining at 10 to 20 uCi/mL after 10 mins by size-exclusion HPLC analysis; format: ADME, cell-free; settings: read-out: Stability
How it was run: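 The compound was incubated in mouse serum, which lacks circulating SHBG. Aliquots were analysed on size-exclusion HPLC (TSK3000; phosphate/Na2SO4 buffer, pH 6.8, then an acetonitrile gradient). Extracts were analysed by C18 reversed-phase HPLC to measure intact compound remaining over time.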

[6] = biological target: T2, Sex hormone-binding globulin (Homo sapiens, UniProt P04278); assay: Binding affinity to human sex hormone binding globulin assessed as intact compound remaining at 10 to 20 uCi/mL after 60 mins by instant thin layer chromatography; format: ADME; settings: read-out: Stability
T2 sequence (P04278 whole entry): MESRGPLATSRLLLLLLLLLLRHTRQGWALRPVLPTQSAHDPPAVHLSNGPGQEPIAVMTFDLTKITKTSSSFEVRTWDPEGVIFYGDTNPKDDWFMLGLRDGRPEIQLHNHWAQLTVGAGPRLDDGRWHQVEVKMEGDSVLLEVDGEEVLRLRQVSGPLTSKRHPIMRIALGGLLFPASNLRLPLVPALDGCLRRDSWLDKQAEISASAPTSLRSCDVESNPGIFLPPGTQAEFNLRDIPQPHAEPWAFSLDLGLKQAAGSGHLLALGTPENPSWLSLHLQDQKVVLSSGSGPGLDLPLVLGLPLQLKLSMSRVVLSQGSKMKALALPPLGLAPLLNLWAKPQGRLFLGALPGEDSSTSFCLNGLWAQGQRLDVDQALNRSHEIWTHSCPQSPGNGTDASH

OVCAR-3 [7] = assay: Cellular uptake in human OVCAR-3 cells xenografted in athymic NCr mouse assessed as [125I]UdR retention per cell at an average 39.5 uCi/dose, ip administered 9 days after tumor implantation as six fractionated doses every 4 days measured after 2 weeks of last dose by gamma counting; format: ADME, organism-based; settings: in vivo, 336 h; how it was run: as §1
[8] = Ratio of drug level in tumor to liver in athymic NCr mouse xenografted with human OVCAR-3 cells at 180 uCi, ip administered 9 days after tumor implantation as six fractionated doses every 4 days measured after 72 hrs by gamma counting; format: ADME, organism-based; settings: in vivo
LNCaP = assay: Cellular uptake in proliferating human LNCAP cells expressing androgen receptor after 24 hrs by gamma counting; format: ADME, cell-based
How it was run: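 Proliferating LNCaP monolayers exposed 24 h to a range of radioligand concentrations; whole-cell uptake measured.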

OVCAR-3 [9] = assay: Stability in human OVCAR-3 cells expressing androgen receptor assessed as half life at 0.1 uCi/mL by silica gel instant thin layer chromatography; format: ADME, cell-based
How it was run: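 Breakdown was followed with proliferating NIH:OVCAR-3 cells grown in complete RPMI-1640 medium. The distribution of radioactive products released into the culture medium (parent compound, 125IUdR and its 3′-succinate) was measured over time. Half-life was estimated from the time course.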

[10] = Clearance in peritoneal cavity of athymic NCr mouse xenografted with human OVCAR-3 cells assessed as half life at 1.12 uCi, ip by gamma counting; format: ADME, organism-based; settings: in vivo
How it was run: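 Peritoneal clearance measured in athymic NCr-nu/nu mice bearing intraperitoneal NIH:OVCAR-3 xenografts after an ip dose of the 125I compound. The peritoneal cavity was lavaged, and 125I was counted in the lavage and in the recovered tumor cells. Half-lives were estimated from the clearance curves.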

OVCAR-3 [11] = assay: Antitumor activity against human OVCAR-3 cells xenografted in athymic NCr mouse assessed as reduction of tumor size in peritoneum at 180 uCi, ip administered 9 days after tumor implantation as six fractionated doses every 4 days measured after 2 weeks of last dose by gamma counting; format: functional; set-up: scale not given: the % may be the effect or the level left
How it was run: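 OVCAR-3 ip xenografts in athymic mice; six fractionated ip doses every 4 days, total 180 μCi/mouse, with PBS or vehicle ip controls. Nonadherent tumor cells recovered by peritoneal lavage at necropsy, counted and pellet-weighed.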

[12] = Ratio of drug level in tumor to blood in athymic NCr mouse xenografted with human OVCAR-3 cells at 180 uCi, ip administered 9 days after tumor implantation as six fractionated doses every 4 days measured after 48 hrs by gamma counting; format: ADME, organism-based; settings: tumour
[13] = Ratio of drug level in tumor to liver in athymic NCr mouse xenografted with human OVCAR-3 cells at 180 uCi, ip administered 9 days after tumor implantation as six fractionated doses every 4 days measured after 1.5 hrs by gamma counting; format: ADME, organism-based; settings: in vivo
[14] = biological target: T2, Sex hormone-binding globulin; assay: Binding affinity to human sex hormone binding globulin at 10 to 20 uCi/mL after 60 mins by instant thin layer chromatography; format: ADME; settings: 1 h
OVCAR-3 [15] = assay: Cytotoxicity against human OVCAR-3 cells expressing androgen receptor assessed as cell survival at 3 uCi/mL after 48 hrs; format: functional
How it was run: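 NIH:OVCAR-3 cells were grown for 48 h with the 125I-labelled compound, and survival was plotted against the extracellular concentration in μCi/mL.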

SMILES | Drug uptake [1] | Activity (OVCAR-3 [2]) | Drug uptake (Stomach) | remaining at 1 h [3] | remaining at 6 h, 12.2 uCi [4] | remaining at 10 min [5] | remaining at 1 h [6] | Drug uptake (OVCAR-3 [7]) | Ratio [8] | Drug uptake (LNCaP) | t1/2 (OVCAR-3 [9]) | t1/2 [10] | Activity (OVCAR-3 [11]) | Ratio [12] | Ratio [13] | Activity [14] | Survival (OVCAR-3 [15])
C[C@]12CCC(=O)C[C@@H]1CC[C@@H]1[C@@H]2CC[C@]2(C)[C@@H](OC(=O)CCC(=O)O[C@H]3C[C@H](n4cc([125I])c(=O)[nH]c4=O)O[C@@H]3COP(=O)(O)O)CC[C@@H]12 | 0.008 %ID | 3.1 g | 0.009 %ID | – | – | – | – | – | – | – | – | – | – | – | – | – | –
C[C@]12CCC(=O)C[C@@H]1CC[C@@H]1[C@@H]2CC[C@]2(C)[C@@H](OC(=O)CCC(=O)O[C@H]3C[C@H](n4cc([125I])c(=O)[nH]c4=O)O[C@@H]3CO)CC[C@@H]12 | – | – | – | > 84% | 90% | < 1.5% | > 91% | 0.0124 cpm | 21.8 | Dose-dependent effect | 3.2 h | 68 h | 70% | 36.5 | 1.4 | Active | 50%
